According to ChEMBL document CHEMBL4229410, “Facile construction of fused benzimidazole-isoquinolinones that induce cell-cycle arrest and apoptosis in colorectal cancer cells” (Bioorg Med Chem, 2018):
The source made the active and inactive calls. The calls are words filed in the database; no cut-off is given here.

How the values were obtained:
[1] = target: MAP kinase-interacting serine/threonine-protein kinase 2 (Homo sapiens, UniProt Q9HBH9); assay: Inhibition of human MKNK2 (G63 to S388 residues) expressed in mammalian expression system assessed as residual activity at 5 uM by KINOMEscan assay relative to control
HT-29 [2] = assay: Induction of apoptosis in human HT-29 cells assessed as early apoptotic cells at 75 uM after 48 hrs by Annexin-V-FITC/propidium iodide staining based flow cytometry (reference value: 1%); format: functional
[3] = target: Fibroblast growth factor receptor 3 (Homo sapiens, UniProt P22607); assay: Inhibition of partial length human FGFR3 (R442 to S771 residues) expressed in bacterial expression system assessed as residual activity at 5 uM by KINOMEscan assay relative to control
[4] = target: Serine/threonine-protein kinase DCLK1 (Homo sapiens) (UniProt O15075); assay: Inhibition of partial length human DCAMKL1 (L270 to A662 residues) expressed in mammalian expression system assessed as residual activity at 5 uM by KINOMEscan assay relative to control
HT-29 [5] = assay: Effect on total 4EBP1 expression in human HT-29 cells up to 75 uM after 48 hrs by Western blot analysis; format: ADME, cell-based; conditions: ht-29, 48 h
Procedure, shortened: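 HT29 or SW620 cells were treated at 0, 25, 50 and 75 μM for 48 h and lysed in RIPA with protease and phosphatase inhibitors. Protein was quantified by BCA. 50 μg lysate was run on 8–15% SDS-PAGE and transferred to PVDF. Blocking was 5% BSA/TBST for 2 h; primary antibodies were applied overnight at 4 °C, then HRP secondary 1 h at room temperature.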

[6] = target: Tyrosine-protein kinase ZAP-70 (Homo sapiens, UniProt P43403); assay: Binding affinity to human ZAP70 (D20 to G299 residues) expressed in mammalian expression system by KINOMEscan assay
SW-620 [7] = assay: Induction of apoptosis in human SW620 cells assessed as necrotic cells at 25 uM after 48 hrs by Annexin-V-FITC/propidium iodide staining based flow cytometry (reference value: 0.9%); format: functional
SW-620 [8] = assay: Inhibition of colony formation in human SW620 cells assessed as reduction in number of colonies at 25 to 75 uM treated for 48 hrs followed by compound washout and measured after 14 hrs by crystal violet staining based assay; format: functional, cell-based
[9] = target: Serine/threonine-protein kinase PAK 4 (Homo sapiens, UniProt O96013); assay: Binding affinity to partial length human PAK4 (Q144 to R438 residues) expressed in bacterial expression system by KINOMEscan assay
[10] = target: Hepatocyte growth factor receptor (Homo sapiens, UniProt P08581); assay: Binding affinity to human MET (D1010 to S1367 residues) expressed in bacterial expression system by KINOMEscan assay
[11] = target: T1, Fibroblast growth factor receptor 2 (Homo sapiens, UniProt P21802); assay: Inhibition of partial length human FGFR2 (D457 to E769 residues) expressed in bacterial expression system assessed as residual activity at 5 uM by KINOMEscan assay relative to control
Target sequence in this assay (P21802 22-821 limits assumed): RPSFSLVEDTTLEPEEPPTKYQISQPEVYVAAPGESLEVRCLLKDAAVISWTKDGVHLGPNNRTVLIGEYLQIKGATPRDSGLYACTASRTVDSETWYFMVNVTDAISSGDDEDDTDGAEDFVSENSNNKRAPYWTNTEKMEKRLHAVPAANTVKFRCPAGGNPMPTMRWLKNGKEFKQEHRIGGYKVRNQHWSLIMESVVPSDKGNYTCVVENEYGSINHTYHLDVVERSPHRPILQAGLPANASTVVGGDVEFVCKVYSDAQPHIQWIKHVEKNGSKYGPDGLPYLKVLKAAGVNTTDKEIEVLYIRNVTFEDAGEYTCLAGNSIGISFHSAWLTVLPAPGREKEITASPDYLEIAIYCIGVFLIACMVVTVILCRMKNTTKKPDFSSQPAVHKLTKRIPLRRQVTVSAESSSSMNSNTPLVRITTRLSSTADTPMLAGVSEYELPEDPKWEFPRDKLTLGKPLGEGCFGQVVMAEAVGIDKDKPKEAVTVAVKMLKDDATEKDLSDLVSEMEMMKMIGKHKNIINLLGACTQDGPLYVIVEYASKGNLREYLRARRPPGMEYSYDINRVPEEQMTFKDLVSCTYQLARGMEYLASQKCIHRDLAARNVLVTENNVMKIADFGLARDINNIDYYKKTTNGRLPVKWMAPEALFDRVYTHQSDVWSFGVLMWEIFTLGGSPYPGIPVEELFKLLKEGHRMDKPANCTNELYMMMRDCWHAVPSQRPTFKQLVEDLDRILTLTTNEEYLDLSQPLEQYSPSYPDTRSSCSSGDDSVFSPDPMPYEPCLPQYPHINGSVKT

[12] = target: Receptor tyrosine-protein kinase erbB-2 (Homo sapiens, UniProt P04626); assay: Inhibition of human ERBB2 (K646 to V1225 residues) expressed in mammalian expression system assessed as residual activity at 5 uM by KINOMEscan assay relative to control
HT-29 [13] = assay: Induction of apoptosis in human HT-29 cells assessed as live cells at 25 uM after 48 hrs by Annexin-V-FITC/propidium iodide staining based flow cytometry (reference value: 93.2%); format: functional
SW-620 [14] = assay: Cell cycle arrest in human SW620 cells assessed as accumulation at G1-phase at 75 uM after 48 hrs by propidium iodide staining based flow cytometry (reference value: 40.56%); format: functional
[15] = target: Receptor tyrosine-protein kinase erbB-4 (Homo sapiens, UniProt Q15303); assay: Binding affinity to human ERBB4 (L690 to K994 residues) expressed in bacterial expression system by KINOMEscan assay
[16] = target: Testis-specific serine/threonine-protein kinase 1 (Homo sapiens, UniProt Q9BXA7); assay: Binding affinity to full length human TSSK1B (M1 to Q367 residues) expressed in bacterial expression system by KINOMEscan assay
SW-620 [17] = assay: Cell cycle arrest in human SW620 cells assessed as accumulation at G2-phase at 50 uM after 48 hrs by propidium iodide staining based flow cytometry (reference value: 14.08%); format: functional
[18] = target: Inhibitor of nuclear factor kappa-B kinase subunit alpha (Homo sapiens) (UniProt O15111); assay: Inhibition of full length human IKKalpha (M1 to E745 residues) expressed in mammalian expression system assessed as residual activity at 5 uM by KINOMEscan assay relative to control
SW-620 [19] = assay: Induction of apoptosis in human SW620 cells assessed as increase in PARP activation after 48 hrs by Western blot analysis; format: functional, cell-based
HT-29 [20] = assay: Induction of apoptosis in human HT-29 cells assessed as late apoptotic cells at 50 uM after 48 hrs by Annexin-V-FITC/propidium iodide staining based flow cytometry (reference value: 4.1%); format: functional
Insulin receptor = Insulin receptor (Homo sapiens, UniProt P06213); assay: Binding affinity to human INSR (P997 to E1318 residues) expressed in mammalian expression system by KINOMEscan assay
[21] = target: Mitogen-activated protein kinase 14 (Homo sapiens, UniProt Q16539); assay: Binding affinity to full length human p38alpha (M1 to S360 residues) expressed in bacterial expression system by KINOMEscan assay
[22] = target: T1, Fibroblast growth factor receptor 2; assay: Binding affinity to partial length human FGFR2 (D457 to E769 residues) expressed in bacterial expression system by KINOMEscan assay
[23] = target: Macrophage colony-stimulating factor 1 receptor (Homo sapiens, UniProt P07333); assay: Inhibition of human CSF1R (I564 to S939 residues) expressed in bacterial expression system assessed as residual activity at 5 uM by KINOMEscan assay relative to control
[24] = target: Mitogen-activated protein kinase 9 (Homo sapiens, UniProt P45984); assay: Binding affinity to full length human JNK2 (M1 to Q382 residues) expressed in mammalian expression system by KINOMEscan assay
SW-620 [25] = assay: Cell cycle arrest in human SW620 cells assessed as increase in accumulation at G2/M-phase after 48 hrs by propidium iodide staining based flow cytometry; format: functional
HT-29 [26] = assay: Cell cycle arrest in human HT-29 cells assessed as accumulation at G1-phase at 75 uM after 48 hrs by propidium iodide staining based flow cytometry (reference value: 41.86%); format: functional
[27] = target: MAP kinase-activated protein kinase 2 (Homo sapiens, UniProt P49137); assay: Inhibition of human MAPKAPK2 (V48 to D345 residues) expressed in bacterial expression system assessed as residual activity at 5 uM by KINOMEscan assay relative to control
[28] = target: Tyrosine-protein kinase ZAP-70 (Homo sapiens) (UniProt P43403); assay: Inhibition of human ZAP70 (D20 to G299 residues) expressed in mammalian expression system assessed as residual activity at 5 uM by KINOMEscan assay relative to control

Insulin receptor, sequence (P06213 28-758 limits assumed): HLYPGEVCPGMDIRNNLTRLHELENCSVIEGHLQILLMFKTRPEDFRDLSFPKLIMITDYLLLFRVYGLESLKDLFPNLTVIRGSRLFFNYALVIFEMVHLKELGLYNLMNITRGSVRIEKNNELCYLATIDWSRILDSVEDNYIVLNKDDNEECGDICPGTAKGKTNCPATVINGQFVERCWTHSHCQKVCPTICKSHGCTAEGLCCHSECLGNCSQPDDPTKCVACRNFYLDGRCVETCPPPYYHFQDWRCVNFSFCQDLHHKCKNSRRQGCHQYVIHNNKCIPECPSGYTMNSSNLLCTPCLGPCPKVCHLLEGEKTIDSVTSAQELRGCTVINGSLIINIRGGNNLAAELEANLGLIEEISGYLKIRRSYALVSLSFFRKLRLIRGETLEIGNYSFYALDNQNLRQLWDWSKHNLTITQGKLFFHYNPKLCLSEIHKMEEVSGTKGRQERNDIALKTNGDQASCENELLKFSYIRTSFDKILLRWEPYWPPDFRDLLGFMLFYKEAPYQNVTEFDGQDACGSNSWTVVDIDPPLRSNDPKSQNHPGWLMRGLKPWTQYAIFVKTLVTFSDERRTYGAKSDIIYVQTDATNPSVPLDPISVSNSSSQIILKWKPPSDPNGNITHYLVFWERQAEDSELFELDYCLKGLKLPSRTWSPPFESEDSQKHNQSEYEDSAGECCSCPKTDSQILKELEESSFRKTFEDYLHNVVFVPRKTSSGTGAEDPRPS
Insulin receptor, sequence (P06213 763-1382 limits assumed): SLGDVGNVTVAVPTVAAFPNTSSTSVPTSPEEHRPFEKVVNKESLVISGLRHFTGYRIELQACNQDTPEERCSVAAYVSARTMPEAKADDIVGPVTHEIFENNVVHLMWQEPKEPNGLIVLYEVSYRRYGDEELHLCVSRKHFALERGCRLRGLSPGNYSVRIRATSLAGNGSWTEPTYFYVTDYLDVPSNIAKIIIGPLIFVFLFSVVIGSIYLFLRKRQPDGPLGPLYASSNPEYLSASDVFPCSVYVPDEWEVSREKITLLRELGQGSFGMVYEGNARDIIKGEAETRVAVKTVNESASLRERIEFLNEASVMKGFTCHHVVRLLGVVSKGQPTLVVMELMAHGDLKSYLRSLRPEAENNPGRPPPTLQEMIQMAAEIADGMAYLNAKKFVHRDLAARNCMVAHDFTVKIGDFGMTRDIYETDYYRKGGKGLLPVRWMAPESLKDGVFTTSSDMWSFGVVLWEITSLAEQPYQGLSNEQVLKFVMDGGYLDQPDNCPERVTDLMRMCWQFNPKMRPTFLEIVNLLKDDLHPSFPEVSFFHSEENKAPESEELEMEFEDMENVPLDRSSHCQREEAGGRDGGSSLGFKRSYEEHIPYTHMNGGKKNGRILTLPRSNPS
Macrophage colony-stimulating factor 1 receptor, sequence (P07333 whole entry, the tested form may be a part): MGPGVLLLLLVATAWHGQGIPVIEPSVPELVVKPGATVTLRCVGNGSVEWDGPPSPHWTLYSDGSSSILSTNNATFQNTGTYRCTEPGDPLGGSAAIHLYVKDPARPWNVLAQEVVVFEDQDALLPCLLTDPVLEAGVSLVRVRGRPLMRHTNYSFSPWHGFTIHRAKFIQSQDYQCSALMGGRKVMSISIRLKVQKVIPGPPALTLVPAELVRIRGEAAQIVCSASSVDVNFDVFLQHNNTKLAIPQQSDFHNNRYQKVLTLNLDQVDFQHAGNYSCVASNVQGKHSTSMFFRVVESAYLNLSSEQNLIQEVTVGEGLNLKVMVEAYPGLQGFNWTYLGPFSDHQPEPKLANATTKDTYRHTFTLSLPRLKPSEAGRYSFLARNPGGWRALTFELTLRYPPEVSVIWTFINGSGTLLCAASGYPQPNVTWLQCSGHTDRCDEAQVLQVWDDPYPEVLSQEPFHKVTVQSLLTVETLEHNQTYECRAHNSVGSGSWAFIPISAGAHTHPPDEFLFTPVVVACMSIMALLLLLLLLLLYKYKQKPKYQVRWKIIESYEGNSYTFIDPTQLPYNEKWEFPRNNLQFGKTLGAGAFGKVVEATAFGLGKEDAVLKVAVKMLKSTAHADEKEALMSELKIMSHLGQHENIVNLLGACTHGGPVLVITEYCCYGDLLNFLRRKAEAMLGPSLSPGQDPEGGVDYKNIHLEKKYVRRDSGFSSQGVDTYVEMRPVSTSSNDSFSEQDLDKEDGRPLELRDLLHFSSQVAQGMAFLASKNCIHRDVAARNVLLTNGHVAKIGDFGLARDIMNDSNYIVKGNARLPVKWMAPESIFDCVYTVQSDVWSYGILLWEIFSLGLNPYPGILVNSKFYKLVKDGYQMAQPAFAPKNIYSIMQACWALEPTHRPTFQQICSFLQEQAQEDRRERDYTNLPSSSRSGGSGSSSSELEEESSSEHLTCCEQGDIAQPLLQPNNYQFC
MAP kinase-interacting serine/threonine-protein kinase 2, sequence (Q9HBH9 whole entry, looked up, the tested form may be a part): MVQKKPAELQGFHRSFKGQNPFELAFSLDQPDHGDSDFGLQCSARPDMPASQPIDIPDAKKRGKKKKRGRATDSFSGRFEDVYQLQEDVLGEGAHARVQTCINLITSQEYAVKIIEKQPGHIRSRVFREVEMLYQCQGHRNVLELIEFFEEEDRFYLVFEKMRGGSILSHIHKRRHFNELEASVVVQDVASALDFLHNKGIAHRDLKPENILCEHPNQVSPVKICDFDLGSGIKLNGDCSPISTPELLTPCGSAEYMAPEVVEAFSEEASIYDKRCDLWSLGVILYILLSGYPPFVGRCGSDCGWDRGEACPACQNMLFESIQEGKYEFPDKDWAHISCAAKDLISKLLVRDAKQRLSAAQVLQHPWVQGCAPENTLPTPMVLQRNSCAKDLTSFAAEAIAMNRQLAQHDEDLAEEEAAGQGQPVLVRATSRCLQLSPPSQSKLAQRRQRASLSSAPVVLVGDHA
MAP kinase-activated protein kinase 2, sequence (P49137 whole entry, looked up, the tested form may be a part): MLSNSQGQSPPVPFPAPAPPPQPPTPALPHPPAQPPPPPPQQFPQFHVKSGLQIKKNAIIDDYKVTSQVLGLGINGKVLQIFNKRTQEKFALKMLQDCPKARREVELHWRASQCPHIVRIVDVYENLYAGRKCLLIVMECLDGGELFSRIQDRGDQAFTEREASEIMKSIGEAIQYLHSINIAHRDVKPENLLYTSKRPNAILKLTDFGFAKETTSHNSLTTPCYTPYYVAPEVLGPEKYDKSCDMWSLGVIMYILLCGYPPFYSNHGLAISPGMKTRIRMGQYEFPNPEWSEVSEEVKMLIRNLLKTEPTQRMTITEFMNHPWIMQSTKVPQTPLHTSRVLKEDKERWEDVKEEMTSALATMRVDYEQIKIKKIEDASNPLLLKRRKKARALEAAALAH
Serine/threonine-protein kinase PAK 4, sequence (O96013 whole entry, the tested form may be a part): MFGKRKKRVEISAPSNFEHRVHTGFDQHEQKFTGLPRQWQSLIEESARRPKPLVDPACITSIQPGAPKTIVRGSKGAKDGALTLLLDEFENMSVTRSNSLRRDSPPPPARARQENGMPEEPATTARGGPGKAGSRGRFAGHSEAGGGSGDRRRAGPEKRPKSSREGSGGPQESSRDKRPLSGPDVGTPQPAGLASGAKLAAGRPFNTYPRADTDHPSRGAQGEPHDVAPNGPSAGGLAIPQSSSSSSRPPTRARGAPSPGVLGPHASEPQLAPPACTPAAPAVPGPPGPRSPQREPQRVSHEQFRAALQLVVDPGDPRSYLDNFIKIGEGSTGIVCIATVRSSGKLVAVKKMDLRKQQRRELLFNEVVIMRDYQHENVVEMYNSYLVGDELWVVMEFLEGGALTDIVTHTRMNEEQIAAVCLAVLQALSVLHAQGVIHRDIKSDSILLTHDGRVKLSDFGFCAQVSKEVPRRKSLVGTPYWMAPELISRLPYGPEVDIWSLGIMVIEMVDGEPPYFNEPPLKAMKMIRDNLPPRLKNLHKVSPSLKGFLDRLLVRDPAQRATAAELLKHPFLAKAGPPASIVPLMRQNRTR
Mitogen-activated protein kinase 9, sequence (P45984 whole entry, the tested form may be a part): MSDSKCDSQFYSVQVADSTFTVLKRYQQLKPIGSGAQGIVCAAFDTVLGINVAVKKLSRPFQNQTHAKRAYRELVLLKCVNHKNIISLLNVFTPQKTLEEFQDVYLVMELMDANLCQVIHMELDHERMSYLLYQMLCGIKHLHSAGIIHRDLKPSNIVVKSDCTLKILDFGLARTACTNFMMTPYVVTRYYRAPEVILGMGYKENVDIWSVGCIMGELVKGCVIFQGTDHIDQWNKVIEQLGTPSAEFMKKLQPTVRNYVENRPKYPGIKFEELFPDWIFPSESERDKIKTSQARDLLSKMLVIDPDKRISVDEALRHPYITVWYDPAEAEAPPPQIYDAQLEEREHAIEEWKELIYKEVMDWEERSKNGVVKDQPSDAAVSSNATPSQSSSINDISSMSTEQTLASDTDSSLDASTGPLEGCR

Q: With `CC(C)CN(C(=O)c1cccnc1)c1c2ccccc2c(=O)n2c1[nH]c1ccccc12` as the molecule, how does the Activity [1] read?
A: 92%

Q: What about the Activity (HT-29 [2]) of the same molecule?
A: 0.3%

Q: What about the Activity [3] of the same molecule?
A: 80%

Q: And the Activity [4]?
A: 74%

Q: And the Activity (HT-29 [5])?
A: Non-Toxic

Q: What about the Kd [6] of the same molecule?
A: ≥ 5 µM

Q: What about the Activity (SW-620 [7]) of the same molecule?
A: 3.1%

Q: What about the inhibition (SW-620 [8]) of the same molecule?
A: Active

Q: And the Kd [9]?
A: ≥ 5 µM

Q: What about the Kd [10] of the same molecule?
A: ≥ 5 µM

Q: And the Activity [11]?
A: 76%

Q: And the Activity [12]?
A: 97%

Q: What about the Activity (HT-29 [13]) of the same molecule?
A: 88.4%

Q: What about the Activity (SW-620 [14]) of the same molecule?
A: 31.67%

Q: And the Kd [15]?
A: ≥ 5 µM

Q: And the Kd [16]?
A: ≥ 5 µM

Q: And the Activity (SW-620 [17])?
A: 21.52%

Q: And the Activity [18]?
A: 100%

Q: And the Activity (SW-620 [19])?
A: Dose-dependent effect

Q: And the Activity (HT-29 [20])?
A: 13.7%

Q: What about the Kd (Insulin receptor) of the same molecule?
A: ≥ 5 µM

Q: And the Kd [21]?
A: ≥ 5 µM

Q: What about the Kd [22] of the same molecule?
A: ≥ 5 µM

Q: And the Activity [23]?
A: 100%

Q: And the Kd [24]?
A: ≥ 5 µM

Q: And the Activity (SW-620 [25])?
A: Dose-dependent effect

Q: What about the Activity (HT-29 [26]) of the same molecule?
A: 43.36%

Q: What about the Activity [27] of the same molecule?
A: 100%

Q: What about the Activity [28] of the same molecule?
A: 89%
